What all share (format): functional
Test [1] has as its system PC-3. Put plainly: Growth inhibition of human PC3 cells at 10 uM after 48 hrs by MTT assay. The settings on record: PC-3, 48 h, read-out: GI. Put shortly: (§1)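 Cells from ECACC are kept in RPMI-1640 with 10% FCS and 1% penicillin at 37 °C in 5% CO2. They are seeded at 3×10^3 cells/well and dosed after 24 h from filter-sterilized DMSO stocks, then treated for 48 h. MTT (2.5 mg/mL in PBS) is added, formazan is dissolved in DMSO, and A570 is read. Viability is given as % of untreated.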

Test [2] concerns Staphylococcus aureus. Description: Antibacterial activity against Staphylococcus aureus MTCC 2901 after 24 hrs by tube dilution method.
For test [3], the system named is A549. Put plainly: Growth inhibition of human A549 cells at 10 uM after 48 hrs by MTT assay. The settings on record: A549, 48 h, read-out: GI. Put shortly:
as §1

The subject of test [4] is A549. Put plainly: Growth inhibition of human A549 cells at 50 uM after 48 hrs by MTT assay. The settings on record: A549, 48 h, read-out: GI. The gist of the method: as §1
Test [5] has as its system Aspergillus niger. Description: Antifungal activity against Aspergillus niger MTCC 8184 after 7 days by tube dilution method. The gist of the method:
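Tube (serial) dilution MIC in Sabouraud dextrose broth I.P., 25 °C for 7 days. Results are recorded as MIC and reported as pMIC in mM.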

Test [6] relates to Candida albicans. Put plainly: Antifungal activity against Candida albicans MTCC 227 after 48 hrs by tube dilution method.
Test [7] relates to HCT-116. Put plainly: Growth inhibition of human HCT116 cells at 10 uM after 48 hrs by MTT assay. To be noted: HCT-116, 48 h, read-out: GI. Put shortly: as §1
Test [8] has as its system PC-3. Description: Growth inhibition of human PC3 cells at 50 uM after 48 hrs by MTT assay. To be noted: PC-3, 48 h, read-out: GI. The gist of the method:
as §1

Test [9] relates to HCT-116. Put plainly: Growth inhibition of human HCT116 cells at 50 uM after 48 hrs by MTT assay. To be noted: HCT-116, 48 h, read-out: GI. The gist of the method:
as §1

Test [10] deals with Escherichia coli. Description: Antibacterial activity against Escherichia coli MTCC 1652 after 24 hrs by tube dilution method.
Test [11] has as its system Bacillus subtilis. Description: Antibacterial activity against Bacillus subtilis MTCC 2063 after 24 hrs by tube dilution method.
The test system of test [12] is MCF7. Put plainly: Growth inhibition of human MCF7 cells at 50 uM after 48 hrs by MTT assay. To be noted: MCF7, 48 h, read-out: GI. Put shortly: as §1
Test [13] concerns MCF7. Description: Growth inhibition of human MCF7 cells at 10 uM after 48 hrs by MTT assay. The settings on record: MCF7, 48 h, read-out: GI. Put shortly:
as §1

For `c1ccc(C2=NC(c3ccccc3)c3c(ccc4ccccc34)O2)cc1` (centres undefined), the inhibition of growth at 10 µM in test [1] turned out to be 1%; in [3], 19%; in test [7], 5%; in test [13], 26%. In addition, the “-logMIC” value in test [2] came to 1.43; in [5] it was 1.43; in test [6], 1.73; in test [10] it was 2.33; in test [11] it was 2.03. For the same compound, the inhibition of growth at 50 µM came out at 36% in test [4], 16% in test [8], 22% in [9] and 37% in test [12].
Turning to `OC(Cn1cncn1)(Cn1cncn1)c1ccc(F)cc1F` [FLUCONAZOLE], the “-logMIC” value in test [5] and in [6] was 2.64 in each case.
For `Cc1ccc(C2=NC(c3ccc(C)cc3)c3c(ccc4ccccc34)O2)cc1` (centres undefined), the inhibition of growth at 10 µM in test [1] stood at 1%; in [3], 17%; in test [7], 19%; in [13], 30%. The “-logMIC” value in test [2] is given as 1.46; in [5], 1.46; in test [6] it was 1.76; in test [10] it was 1.46; in test [11] it was 2.07. The inhibition of growth at 50 µM in test [4] is 36%; in [8], 5%; in test [9] it was 24%; in test [12], 37%.
On to `COc1ccc(C2=NC(c3ccccc3)c3c(ccc4ccccc34)O2)cc1` (centres undefined), for which the inhibition of growth at 10 µM in test [1] was found to be 19%; in [3], 19%; in test [7] it was 8%; in test [13], 37%. Moreover, the “-logMIC” value in [2] was 1.77; in test [5] it was 1.47; in test [6], 1.77; in [10], 2.37; in [11], 1.77. For the same compound, the inhibition of growth at 50 µM amounted to 43% in test [4], 23% in test [8], 14% in [9] and 42% in [12].
As to `Cc1ccc(C2N=C(c3ccc(Cl)cc3)Oc3ccc4ccccc4c32)cc1` (centres undefined), the inhibition of growth at 10 µM was found to be 8% in test [1], 16% in test [3], 3% in test [7] and 21% in test [13]. Also, the “-logMIC” value in test [2] is recorded as 1.49; in test [5], 1.49; in [6], 1.79; in [10] it was 0.88; in [11], 1.79. Further, the inhibition of growth at 50 µM in [4] came out at 28%; in test [8], 13%; in [9], 6%; in test [12] it was 37%.
`Clc1ccc(C2=NC(c3ccccc3)c3c(ccc4ccccc34)O2)cc1` (centres undefined): the inhibition of growth at 10 µM came to 9% in [1], 17% in test [3], 3% in test [7] and 27% in [13]. The “-logMIC” value in test [2] was 1.77; in test [5], 1.47; in test [6] it was 1.77; in [10] it was 2.37; in test [11], 1.77. Also, the inhibition of growth at 50 µM in test [4] was 38%; in test [8], 19%; in test [9], 29%; in test [12], 39%.
For `Cc1ccc(C2N=C(c3ccc([N+](=O)[O-])cc3)Oc3ccc4ccccc4c32)cc1` (centres undefined), the inhibition of growth at 10 µM was determined as 8% in test [1], 13% in test [3], 7% in test [7] and 35% in [13]. Further, the “-logMIC” value came out at 1.8 in test [2]; 1.5 in test [5]; 1.8 in [6]; 1.8 in [10]; 1.8 in test [11]. Besides, the inhibition of growth at 50 µM in [4] stood at 41%; in [8], 12%; in test [9], 21%; in test [12], 40%.
Regarding `O=C(O)c1cn(C2CC2)c2cc(N3CCNCC3)c(F)cc2c1=O` [CIPROFLOXACIN], the “-logMIC” value in test [2], in [10] and in [11] was 2.61 throughout.
Consider `O=[N+]([O-])c1ccc(C2=NC(c3ccccc3)c3c(ccc4ccccc34)O2)cc1` (centres undefined), for which the inhibition of growth at 10 µM in [1] worked out at 6%; in test [3], 17%; in test [7], 4%; in [13] it was 34%. The “-logMIC” value in test [2] turned out to be 1.78; in test [5], 1.48; in [6] it was 1.78; in [10], 1.78; in [11] it was 1.78. Also, the inhibition of growth at 50 µM in test [4] was 43%; in [8], 8%; in [9], 14%; in test [12], 42%.
With `COc1ccc(C2=NC(c3ccc(OC)cc3)c3c(ccc4ccccc34)O2)cc1` (centres undefined), the inhibition of growth at 10 µM in test [1] turned out to be 17%; in [3], 22%; in test [7], 27%; in test [13] it was 22%. Moreover, the “-logMIC” value in test [2] was 1.5; in test [5], 1.5; in test [6], 1.8; in [10] it was 2.1; in [11], 2.1. Further, the inhibition of growth at 50 µM in test [4] came to 35%; in test [8] it was 19%; in test [9], 29%; in [12] it was 26%.
`COc1ccc(C2=NC(c3ccc(C)cc3)c3c(ccc4ccccc34)O2)cc1` (centres undefined): the inhibition of growth at 10 µM was determined as 1% in test [1], 15% in test [3], 7% in [7] and 36% in test [13]. The “-logMIC” value worked out at 1.78 in test [2]; 1.48 in test [5]; 1.78 in test [6]; 2.08 in test [10]; 1.78 in test [11]. For the same compound, the inhibition of growth at 50 µM is 36% in [4], 10% in [8], 14% in test [9] and 39% in [12].
Regarding `Cc1ccc(C2N=C(c3ccc(F)cc3)Oc3ccc4ccccc4c32)cc1` (centres undefined), the inhibition of growth at 10 µM came out at 5% in test [1], 16% in test [3], 18% in [7] and 20% in test [13]. Besides, the “-logMIC” value came out at 1.47 in [2]; 1.47 in [5]; 1.77 in [6]; 2.07 in [10]; 2.07 in test [11]. The inhibition of growth at 50 µM in test [4] worked out at 44%; in test [8], 19%; in [9], 23%; in test [12], 44%.
On to `Cc1ccc(C2N=C(c3ccccc3)Oc3ccc4ccccc4c32)cc1` (centres undefined), for which the inhibition of growth at 10 µM in test [1] turned out to be 1%; in [3] it was 17%; in test [7], 2%; in [13], 17%. Moreover, the “-logMIC” value in test [2] is on record as 1.45; in test [5] it was 1.45; in test [6], 1.75; in test [10], 2.35; in [11], 1.75. Besides, the inhibition of growth at 50 µM in test [4] was determined as 37%; in test [8], 3%; in [9], 8%; in test [12] it was 32%.
`Cc1ccc(C2N=C(c3ccc(Br)cc3)Oc3ccc4ccccc4c32)cc1` (centres undefined): the inhibition of growth at 10 µM stood at 0% in test [1], 13% in test [3], 2% in [7] and 26% in [13]. The “-logMIC” value came to 1.83 in test [2]; 1.53 in test [5]; 1.83 in [6]; 1.83 in [10]; 1.83 in test [11]. Moreover, the inhibition of growth at 50 µM is 32% in test [4], 2% in [8], 10% in test [9] and 33% in test [12].
For `Clc1ccc(C2=NC(c3ccc(Cl)cc3)c3c(ccc4ccccc34)O2)cc1` (centres undefined), the inhibition of growth at 10 µM is 1% in test [1], 28% in test [3], 2% in [7] and 16% in test [13]. Also, the “-logMIC” value in [2] stood at 1.51; in [5], 1.51; in test [6] it was 1.81; in [10] it was 2.11; in test [11], 1.81. In addition, the inhibition of growth at 50 µM is 54% in [4], 2% in test [8], 10% in test [9] and 38% in [12].

The values are drawn from ChEMBL document CHEMBL2086288, “Synthesis, antimicrobial and cytotoxicity study of 1,3-disubstituted-1H-naphtho[1,2-e][1,3]oxazines” (2012).
